Article PMC12772459 (The Journal of general physiology, 2025)
Where two headings read alike, the source gives them in different places.

Tests used:
GluN1/2A-Y754K = GluN1/2A-Y754K (Rattus norvegicus, UniProt P35439+Q00959, Y754K); assay: Two-electrode voltage-clamp recordings, mutant GluN1/2A-Y754K; type: cell-based; conditions: 300 μM glutamate
GluN1/2C receptors = GluN1/2C receptors (Rattus norvegicus, UniProt P35439+Q00961); assay: Two-electrode voltage-clamp recordings of recombinant GluN1/2C receptors; type: cell-based; conditions: for selectivity for GluN1/2A over GluN1/2C: glycine concentration close to respective EC50
GluN1/2D receptors = GluN1/2D receptors (Rattus norvegicus, UniProt P35439+Q62645); assay: Two-electrode voltage-clamp recordings of recombinant GluN1/2D receptors; type: cell-based; conditions: for Hill slope nH of inhibition: 0.1 μM glycine, 100 μM glutamate; for selectivity for GluN1/2A over GluN1/2D: glycine concentration close to respective EC50
GluN1/2A receptors [1] = target: T1, GluN1/2A receptors (Rattus norvegicus, UniProt P35439+Q00959); type: cell-based; conditions: global non-linear regression of glycine concentration-response data
GluN1/2A-I755V = GluN1/2A-I755V (Rattus norvegicus, UniProt P35439+Q00959, I755V); assay: Two-electrode voltage-clamp recordings, mutant GluN1/2A-I755V; type: cell-based; conditions: 300 μM glutamate
GluN1/2A-I755F = GluN1/2A-I755F (Rattus norvegicus, UniProt P35439+Q00959, I755F); assay: Two-electrode voltage-clamp recordings, mutant GluN1/2A-I755F; type: cell-based
GluN1/2B receptors = GluN1/2B receptors (Rattus norvegicus, UniProt P35439+Q00960); assay: Two-electrode voltage-clamp recordings of recombinant GluN1/2B receptors; type: cell-based; conditions: for Hill slope nH of inhibition: 0.3 μM glycine, 100 μM glutamate; for selectivity for GluN1/2A over GluN1/2B: glycine concentration close to respective EC50
Sequence of GluN1/2B receptors (Q00960 27-1482, other chains not shown): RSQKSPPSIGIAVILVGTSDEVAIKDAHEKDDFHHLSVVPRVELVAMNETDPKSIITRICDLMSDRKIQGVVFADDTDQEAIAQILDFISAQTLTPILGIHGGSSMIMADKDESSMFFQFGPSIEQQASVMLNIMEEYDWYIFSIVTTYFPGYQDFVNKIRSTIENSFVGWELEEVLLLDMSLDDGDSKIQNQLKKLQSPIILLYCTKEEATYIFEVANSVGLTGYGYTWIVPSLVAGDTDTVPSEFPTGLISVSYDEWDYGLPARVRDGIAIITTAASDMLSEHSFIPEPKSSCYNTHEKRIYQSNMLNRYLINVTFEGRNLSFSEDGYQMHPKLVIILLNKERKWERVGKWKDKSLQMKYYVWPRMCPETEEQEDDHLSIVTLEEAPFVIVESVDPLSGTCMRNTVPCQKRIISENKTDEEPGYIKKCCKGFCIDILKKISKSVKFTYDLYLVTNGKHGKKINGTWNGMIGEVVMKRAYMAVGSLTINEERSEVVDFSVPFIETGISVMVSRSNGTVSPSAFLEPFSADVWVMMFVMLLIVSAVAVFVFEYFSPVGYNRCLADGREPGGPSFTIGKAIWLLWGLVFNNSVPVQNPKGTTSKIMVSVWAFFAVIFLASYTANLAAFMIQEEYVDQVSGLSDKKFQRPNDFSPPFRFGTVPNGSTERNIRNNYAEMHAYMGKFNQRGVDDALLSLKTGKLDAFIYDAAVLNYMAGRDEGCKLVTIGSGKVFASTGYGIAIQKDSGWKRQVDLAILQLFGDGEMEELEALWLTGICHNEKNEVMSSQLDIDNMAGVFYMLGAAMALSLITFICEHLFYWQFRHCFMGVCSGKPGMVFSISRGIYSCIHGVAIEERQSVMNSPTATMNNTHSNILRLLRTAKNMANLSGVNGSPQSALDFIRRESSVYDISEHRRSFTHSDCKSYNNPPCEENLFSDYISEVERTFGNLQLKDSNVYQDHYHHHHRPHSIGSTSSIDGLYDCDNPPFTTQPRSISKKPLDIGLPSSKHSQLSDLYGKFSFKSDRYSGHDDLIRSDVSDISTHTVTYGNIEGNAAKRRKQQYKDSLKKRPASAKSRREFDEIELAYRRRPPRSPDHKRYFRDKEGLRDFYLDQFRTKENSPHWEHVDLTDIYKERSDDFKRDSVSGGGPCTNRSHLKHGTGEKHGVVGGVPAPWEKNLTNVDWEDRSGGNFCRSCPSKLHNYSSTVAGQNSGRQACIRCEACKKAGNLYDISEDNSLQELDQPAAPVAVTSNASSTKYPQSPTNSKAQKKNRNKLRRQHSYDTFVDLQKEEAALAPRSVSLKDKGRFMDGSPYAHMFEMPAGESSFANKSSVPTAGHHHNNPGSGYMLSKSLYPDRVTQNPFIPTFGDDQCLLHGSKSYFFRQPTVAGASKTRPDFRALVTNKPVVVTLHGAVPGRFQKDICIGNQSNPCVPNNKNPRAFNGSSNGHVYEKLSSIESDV

GluN1/2A-I755V+Y754K = GluN1/2A-I755V+Y754K (Rattus norvegicus, UniProt P35439+Q00959, I755V/Y754K); assay: Two-electrode voltage-clamp recordings, mutant GluN1/2A-I755V+Y754K; type: cell-based; conditions: 1 μM glycine, 300 μM glutamate
[2] = system: triheteromeric GluN1/2A/2B receptors; type: cell-based, rat; conditions: 100 μM glutamate; for Hill slope nH of inhibition: 1 μM glycine; for IC50: read-out: IC50 (95% CI), […] μM glycine
GluN1/2A receptors [3] = target: T1, GluN1/2A receptors; type: cell-based; conditions: for selectivity for GluN1/2A over GluN1/2B-D receptors: in 1 μM glycine; for IC50: read-out: IC50 (95% CI), […] μM glycine
GluN1/2A-V783F = GluN1/2A-V783F (Rattus norvegicus, UniProt P35439+Q00959, V783F); assay: Two-electrode voltage-clamp recordings, mutant GluN1/2A-V783F; type: cell-based; conditions: 0.5 μM glycine; for Hill slope nH of inhibition: 300 μM glutamate; for decrease of potency compared to wild type GluN1/2A: saturating glutamate
GluN1/2A-V783L = GluN1/2A-V783L (Rattus norvegicus, UniProt P35439+Q00959, V783L); assay: Two-electrode voltage-clamp recordings, mutant GluN1/2A-V783L; type: cell-based; conditions: 0.5 μM glycine; for Hill slope nH of inhibition: 300 μM glutamate; for decrease of potency compared to wild type GluN1/2A: saturating glutamate
GluN1/2A-V529I = GluN1/2A-V529I (Rattus norvegicus, UniProt P35439+Q00959, V529I); assay: Two-electrode voltage-clamp recordings, mutant GluN1/2A-V529I; type: cell-based
GluN1/2A-E789Q = GluN1/2A-E789Q (Rattus norvegicus, UniProt P35439+Q00959, E789Q); assay: Two-electrode voltage-clamp recordings, mutant GluN1/2A-E789Q; type: cell-based
GluN1/2A-M788T = GluN1/2A-M788T (Rattus norvegicus, UniProt P35439+Q00959, M788T); assay: Two-electrode voltage-clamp recordings, mutant GluN1/2A-M788T; type: cell-based
GluN1/2A-T797S = GluN1/2A-T797S (Rattus norvegicus, UniProt P35439+Q00959, T797S); assay: Two-electrode voltage-clamp recordings, mutant GluN1/2A-T797S; type: cell-based
Sequence of GluN1/2A-T797S (Q00959 23-1464 T797S, other chains not shown): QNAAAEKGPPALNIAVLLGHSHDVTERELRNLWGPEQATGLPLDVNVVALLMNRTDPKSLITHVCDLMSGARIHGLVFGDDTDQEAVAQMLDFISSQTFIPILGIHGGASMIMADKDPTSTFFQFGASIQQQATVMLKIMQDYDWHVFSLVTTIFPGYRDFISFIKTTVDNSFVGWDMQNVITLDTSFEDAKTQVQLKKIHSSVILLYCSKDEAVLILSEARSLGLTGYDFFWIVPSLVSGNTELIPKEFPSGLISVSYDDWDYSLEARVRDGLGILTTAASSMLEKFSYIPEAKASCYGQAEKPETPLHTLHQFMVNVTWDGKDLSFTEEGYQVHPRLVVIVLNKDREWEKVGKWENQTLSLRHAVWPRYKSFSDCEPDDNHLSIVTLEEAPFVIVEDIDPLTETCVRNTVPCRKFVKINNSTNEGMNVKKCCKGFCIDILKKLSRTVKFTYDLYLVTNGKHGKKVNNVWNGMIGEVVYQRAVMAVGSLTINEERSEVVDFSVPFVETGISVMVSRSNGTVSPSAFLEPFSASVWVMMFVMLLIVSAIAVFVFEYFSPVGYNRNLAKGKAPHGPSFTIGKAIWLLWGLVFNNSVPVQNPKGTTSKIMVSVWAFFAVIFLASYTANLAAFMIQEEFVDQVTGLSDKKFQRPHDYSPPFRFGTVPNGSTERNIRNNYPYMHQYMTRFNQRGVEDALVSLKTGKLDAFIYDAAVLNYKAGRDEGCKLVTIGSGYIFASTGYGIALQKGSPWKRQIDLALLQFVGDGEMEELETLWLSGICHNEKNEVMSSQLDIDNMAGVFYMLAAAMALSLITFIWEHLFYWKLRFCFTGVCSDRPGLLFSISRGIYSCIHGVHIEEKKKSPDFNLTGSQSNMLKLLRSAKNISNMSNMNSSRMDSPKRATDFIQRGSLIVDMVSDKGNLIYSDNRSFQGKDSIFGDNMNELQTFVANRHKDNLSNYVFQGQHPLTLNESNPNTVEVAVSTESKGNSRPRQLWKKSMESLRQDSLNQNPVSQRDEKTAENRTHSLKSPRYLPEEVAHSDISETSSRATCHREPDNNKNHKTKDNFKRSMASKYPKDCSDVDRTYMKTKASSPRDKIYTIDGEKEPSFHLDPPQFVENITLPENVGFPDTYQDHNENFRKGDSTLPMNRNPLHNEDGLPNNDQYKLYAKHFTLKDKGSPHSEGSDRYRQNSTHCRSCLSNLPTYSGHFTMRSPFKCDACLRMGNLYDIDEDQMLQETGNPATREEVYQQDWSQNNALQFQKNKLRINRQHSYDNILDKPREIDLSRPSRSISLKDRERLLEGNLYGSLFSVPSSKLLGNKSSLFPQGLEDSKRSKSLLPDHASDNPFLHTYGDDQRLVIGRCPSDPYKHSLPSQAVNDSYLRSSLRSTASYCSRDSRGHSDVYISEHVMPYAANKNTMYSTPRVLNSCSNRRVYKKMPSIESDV

GluN1/2A-M788I = GluN1/2A-M788I (Rattus norvegicus, UniProt P35439+Q00959, M788I); assay: Two-electrode voltage-clamp recordings, mutant GluN1/2A-M788I; type: cell-based
Sequence of GluN1/2A-M788I (Q00959 23-1464 M788I, other chains not shown): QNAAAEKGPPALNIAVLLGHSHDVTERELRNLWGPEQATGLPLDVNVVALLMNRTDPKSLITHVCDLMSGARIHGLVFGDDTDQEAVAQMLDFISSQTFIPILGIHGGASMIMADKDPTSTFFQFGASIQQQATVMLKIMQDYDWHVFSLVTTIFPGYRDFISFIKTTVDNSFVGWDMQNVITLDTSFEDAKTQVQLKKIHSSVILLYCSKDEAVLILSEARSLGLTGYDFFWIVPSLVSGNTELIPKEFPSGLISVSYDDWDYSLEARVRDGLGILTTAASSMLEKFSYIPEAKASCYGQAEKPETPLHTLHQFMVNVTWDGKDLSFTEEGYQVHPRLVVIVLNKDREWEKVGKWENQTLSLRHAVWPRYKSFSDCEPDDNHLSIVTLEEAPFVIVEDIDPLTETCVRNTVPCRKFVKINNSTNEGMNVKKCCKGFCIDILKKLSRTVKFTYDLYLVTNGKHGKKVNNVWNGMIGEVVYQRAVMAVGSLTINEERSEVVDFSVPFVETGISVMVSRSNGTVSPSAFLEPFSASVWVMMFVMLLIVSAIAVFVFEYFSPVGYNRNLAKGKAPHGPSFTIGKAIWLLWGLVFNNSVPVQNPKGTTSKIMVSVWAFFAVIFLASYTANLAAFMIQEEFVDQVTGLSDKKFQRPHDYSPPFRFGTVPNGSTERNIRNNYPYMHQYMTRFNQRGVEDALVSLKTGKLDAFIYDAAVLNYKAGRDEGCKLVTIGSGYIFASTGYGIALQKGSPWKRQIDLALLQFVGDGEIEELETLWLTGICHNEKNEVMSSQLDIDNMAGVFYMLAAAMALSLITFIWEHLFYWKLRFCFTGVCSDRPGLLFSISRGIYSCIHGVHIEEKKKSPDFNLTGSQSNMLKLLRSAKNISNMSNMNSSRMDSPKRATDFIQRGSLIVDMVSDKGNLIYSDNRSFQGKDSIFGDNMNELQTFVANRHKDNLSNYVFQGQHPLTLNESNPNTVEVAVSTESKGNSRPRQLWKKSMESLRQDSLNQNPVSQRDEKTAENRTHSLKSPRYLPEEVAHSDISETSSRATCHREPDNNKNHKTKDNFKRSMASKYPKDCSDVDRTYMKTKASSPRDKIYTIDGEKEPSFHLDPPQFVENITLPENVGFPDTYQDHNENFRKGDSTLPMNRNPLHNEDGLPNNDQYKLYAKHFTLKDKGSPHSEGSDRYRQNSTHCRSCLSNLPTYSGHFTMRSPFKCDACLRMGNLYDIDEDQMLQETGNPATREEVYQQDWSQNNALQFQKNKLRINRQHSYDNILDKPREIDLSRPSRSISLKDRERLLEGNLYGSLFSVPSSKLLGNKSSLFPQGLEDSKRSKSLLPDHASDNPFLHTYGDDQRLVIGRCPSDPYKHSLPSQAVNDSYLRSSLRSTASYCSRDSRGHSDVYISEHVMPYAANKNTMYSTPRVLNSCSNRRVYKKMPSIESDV

[4] = ref Volkmann et al., 2016; cited from earlier work
GluN1/2A receptors [5] = target: T1, GluN1/2A receptors; conditions: ref Lotti et al., 2025, cited from earlier work; for Kb: read-out: binding affinity KB
[6] = target: triheteromeric GluN1/2A/2B receptors; conditions: read-out: glycine EC50; previously reported; ref Lotti et al., 2025; cited from earlier work
[7] = system: NMDA receptor-mediated EPSCs from CA1 pyramidal neurons; type: cell-based, mouse; conditions: 3 μM compound, baseline vs following NAM application
Outline: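 Hippocampal slices from 3–5-week-old male and female C57BL/6J mice, perfused with aCSF at 32 °C. Whole-cell recordings from CA1 cells with Cs-based internal solution at +40 mV. Schaffer collaterals stimulated every 30 s with 10 μM NBQX and 10 μM gabazine. After 5-min baseline, test compound bath-applied at 3 μM. τW from double-exponential fit of deactivation; ratio paired t-test.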

[8] = read-out: IC50 (95% CI), […] μM glycine
[9] = read-out: IC50 (95% CI), […] μM glycine, 300 μM glutamate
[10] = glycine near EC50, saturating glutamate

## O=C(CSc1nnc(NCc2ccccc2)s1)NCC1CCCCC1 [TCN-213]
GluN1/2A-Y754K; 1 μM glycine
  Hill slope nH of inhibition: 1.1
GluN1/2A-Y754K; [8]
  IC50: 1.2 µM
GluN1/2C receptors; 0.3 μM glycine, 100 μM glutamate
  Hill slope nH of inhibition: 1.1
GluN1/2C receptors
  selectivity for GluN1/2A over GluN1/2C: 16 fold
GluN1/2D receptors
  Hill slope nH of inhibition: 1.5
  selectivity for GluN1/2A over GluN1/2D: 29 fold
GluN1/2A receptors [1]
  allosteric constant α: 0.043
GluN1/2A-I755V; 1 μM glycine
  Hill slope nH of inhibition: 1.1
GluN1/2A-I755V; [8]
  IC50: 1.2 µM
GluN1/2A-I755F; 1 μM glycine, 300 μM glutamate
  Hill slope nH of inhibition: 1.0
GluN1/2A-I755F; glycine EC50 concentration, saturating glutamate
  reduction of potency compared to wild type GluN1/2A: not significantly different
GluN1/2A-I755F; [9]
  IC50: 1.1 µM
GluN1/2B receptors
  Hill slope nH of inhibition: 1.3
  selectivity for GluN1/2A over GluN1/2B: 22 fold
GluN1/2A-I755V+Y754K
  Hill slope nH of inhibition: 1.0
[2]
  Hill slope nH of inhibition: 0.9
  IC50: 4 µM
GluN1/2A receptors [3]; 1 μM glycine, 10 μM glutamate
  Hill slope nH of inhibition: 1.1
GluN1/2A receptors [3]; 1 μM glycine, 100 μM glutamate
  Hill slope nH of inhibition: 1.1
GluN1/2A receptors [3]; 30 μM glycine, 300 μM glutamate
  Hill slope nH of inhibition: 1.3
GluN1/2A receptors [3]
  selectivity for GluN1/2A over GluN1/2B-D receptors: > 50 fold
GluN1/2A receptors [3]; 10 μM glutamate
  IC50: 0.96 µM
GluN1/2A receptors [3]; 100 μM glutamate
  IC50: 0.83 µM
GluN1/2A-V783F
  Hill slope nH of inhibition: 1.1
  decrease of potency compared to wild type GluN1/2A: 2.6 fold
GluN1/2A-V783L
  Hill slope nH of inhibition: 1.1
  decrease of potency compared to wild type GluN1/2A: 4.8 fold

## O=C(NNC(=O)c1ccc(CNS(=O)(=O)c2ccc(F)c(Cl)c2)cc1)c1ccccc1 [TCN-201]
GluN1/2C receptors
  selectivity for GluN1/2A over GluN1/2C: > 50 fold
GluN1/2A-V529I; 1 μM glycine, 300 μM glutamate
  Hill slope nH of inhibition: 1.5
GluN1/2A-V529I; [10]
  decrease of potency compared to wild type GluN1/2A: 1.5 fold
GluN1/2D receptors
  Hill slope nH of inhibition: 1.9
  selectivity for GluN1/2A over GluN1/2D: 39 fold
GluN1/2A-E789Q; 1 μM glycine, 300 μM glutamate
  Hill slope nH of inhibition: 1.3
GluN1/2A-E789Q; [10]
  change of potency compared to wild type GluN1/2A: no significant effects
GluN1/2A-E789Q; [9]
  IC50: 0.078 µM
GluN1/2A-M788T; 0.3 μM glycine, 300 μM glutamate
  Hill slope nH of inhibition: 1.4
GluN1/2A-M788T; [10]
  decrease of potency compared to wild type GluN1/2A: no significant effects
GluN1/2A-M788T; read-out: IC50 (95% CI), 0.3 μM glycine, 300 μM glutamate
  IC50: 0.14 µM
GluN1/2B receptors
  Hill slope nH of inhibition: 1.6
  selectivity for GluN1/2A over GluN1/2B: 30 fold
GluN1/2A-T797S; 1 μM glycine, 300 μM glutamate
  Hill slope nH of inhibition: 1.4
GluN1/2A-T797S; [10]
  decrease of potency compared to wild type GluN1/2A: no significant effects
GluN1/2A-T797S; [9]
  IC50: 0.068 µM
[2]
  Hill slope nH of inhibition: 1.2
  IC50: 0.28 µM
GluN1/2A-M788I; 1 μM glycine, 300 μM glutamate
  Hill slope nH of inhibition: 1.3
GluN1/2A-M788I; [10]
  decrease of potency compared to wild type GluN1/2A: no significant effects
GluN1/2A-M788I; [9]
  IC50: 0.12 µM
[4]
  blood-brain barrier penetration: lack blood-brain barrier penetration
GluN1/2A receptors [3]; 1 μM glycine, 100 μM glutamate
  Hill slope nH of inhibition: 1.2
GluN1/2A receptors [3]
  selectivity for GluN1/2A over GluN1/2B-D receptors: > 50 fold
GluN1/2A receptors [3]; 100 μM glutamate
  IC50: 0.1 µM
GluN1/2A receptors [5]
  Kb: 0.042 µM
  negative allosteric interaction constant α: 0.0032
GluN1/2A-V783F
  Hill slope nH of inhibition: 1.1
  decrease of potency compared to wild type GluN1/2A: 1.9 fold
GluN1/2A-V783L
  Hill slope nH of inhibition: 1.1
  decrease of potency compared to wild type GluN1/2A: 8.1 fold

## NCC(=O)O [Glycine]
[6]
  EC50: 0.99 µM

## Cc1ncc(CNC(=O)c2cnc(CNS(=O)(=O)c3ccc(F)c(Cl)c3)cn2)s1 [MPX-004]
[7]
  effect on EPSC decay times (weighted deactivation time constant τW): increases EPSC decay times
GluN1/2A receptors [5]
  Kb: 0.0093 µM
  negative allosteric interaction constant α: 0.0018
